Measured values taken from PubChem BioAssay.
Results filed as inconclusive are left out. The source made the active and inactive calls.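 Rule for the calls, unless noted: active = viability increase at or above a cutoff of the median across tested compounds plus 3 SD (cut at about 8.5% in these data, passing the limit was not always enough); inconclusive = some gains above the cutoff, reason not given; inactive = the rest.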

How the values were obtained:
[1] = OD615 S. cerevisiae growth inhibition, permissive medium, pilot counter-assay, permissive growth control for S. cerevisiae lifespan shortening project (AID 705;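 active = growth inhibition above 25% in both replicates, a cutoff set 3 SD above the mean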); settings: OD615, 24 h, at 10 µM, hits give high values
Method in brief: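 System: Engineered DeaD yeast | Buffer or medium: SC raffinose/galactose permissive medium | Doses: 10 µM single dose, 0.25% DMSO | Times: 24 h exposure, 30 °C | Measured by: OD615 turbidity read | Read-out: Yeast growth inhibition indicated by reduced 24 h OD615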

[2] = Restrictive medium S. cerevisiae growth inhibition, OD615, pilot screen of yeast lifespan reduction project, restrictive growth control (AID 706;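 active = growth inhibition above a set limit, 3 SD over mean compound inhibition, in both replicates, cut at about 43% in these data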;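 note: modified DeaD lifespan yeast strain shifted to restrictive glucose medium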); settings: OD615, 48 h, at 10 µM, hits give high values
Method in brief: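 Assay system: engineered S. cerevisiae DeaD strain; Buffer or medium: CSMM-D glucose medium; Dosing: 10 µM compound, 0.25% DMSO; Times: cell pre-growth 4 h, compound exposure 48 h, 30 °C; Detection: absorbance (optical density) measured at 615 nm.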

[3] = viability gain of MRP-1-high H69AR cells under doxorubicin, pilot screen, MRP-1 activator project, CellTiter-Glo, duplicate (AID 807); settings: H69AR viability with doxorubicin, CellTiter-Glo luminescence; at 10 µM; hits give high values;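 note: compound pretreatment 18-22 h then 72 h combined with doxorubicin; 0% = doxorubicin alone and 100% = vehicle without doxorubicin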
[4] = growth suppression of PTEN-deleted HCT116, pilot screen, cell-based, HCT116 clonal line, CellTiter-Glo (AID 824;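 active = viability at or below 27.92% in each of two runs, the all-compound median minus 4 SD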;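 note: 0% = 20 µM Hyamine control and 100% = vehicle cell control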); settings: 60 h, at 10 µM, hits give low values
[5] = inhibitors of the yeast RAM network, pilot screen, dse1pr::URA3 reporter, 5-FOA selection (AID 869;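 active = inhibition over a set limit, the all-compound mean plus 3 SD, in both replicate runs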;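 note: 0% = DMSO wells with no growth and 100% = 10 µM 1-NA-PP1 with full growth; RAM network block rescues cells from 5-FOA so hits raise OD615 growth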); settings: S. cerevisiae dse1pr::URA3 5-FOA growth, OD615, 2 d; at 10 µM; hits give high values; strain carries analog-sensitive mutant Cbk1 kinase
[6] = RAM signaling pathway blockade in yeast – S. cerevisiae, Pdr1DBD-CYC8 efflux-inhibited sensitized strain, primary screen (AID 1298;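 active = RAM network inhibition above 8.4% in each of two replicates, 3 SD over the compound average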;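 note: 0% = DMSO untreated cells without growth and 100% = 10 µM 1-NA-PP1 full growth; higher means more yeast growth rescued from 5-FOA killing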); settings: S. cerevisiae cbk1-as DSE1-URA3 strain, 5-FOA growth OD615, 2 d; at 50 µM; hits give high values

Cc1ccsc1C(=O)OCC(=O)c1cc2ccccc2o1
inactive: growth inhibition [1] -18.1% | growth inhibition [2] -10.8% | viability increase [3] -2.86% | viability [4] 97.3% | inhibition [5] 1.28% | RAM network inhibition [6] 1.03%

COc1ccc(-c2nc(SC)n(C)c(=O)c2C#N)cc1OC
inactive: growth inhibition [1] -6.31% | growth inhibition [2] -12.2% | viability increase [3] -4.81% | viability [4] 87.9% | inhibition [5] 0.12% | RAM network inhibition [6] 9.22%

CCOC(=O)c1cc2c(=O)n3ccccc3nc2n(CCOC)c1=NC(=O)c1ccncc1
inactive: growth inhibition [1] -1.34% | growth inhibition [2] -11.8% | viability increase [3] -5.7% | viability [4] 99.6% | inhibition [5] 0.96% | RAM network inhibition [6] 5.99%

Cc1ccc2nc(NC(=O)c3cccs3)sc2c1
inactive: growth inhibition [1] -2.67% | growth inhibition [2] 10.6% | viability increase [3] -4.54% | viability [4] 69.2% | inhibition [5] 1.29% | RAM network inhibition [6] 4.15%

O=C(NCc1ccco1)C1CCN(C(=O)Cc2ccccc2)CC1
inactive: growth inhibition [1] -8.46% | growth inhibition [2] 4.75% | viability increase [3] -3.71% | viability [4] 102% | inhibition [5] 1.32% | RAM network inhibition [6] 3.59%

O/N=C1\CCCc2oc3c(c21)CCCC3
inactive: growth inhibition [1] -7.12% | growth inhibition [2] -2.73% | viability increase [3] -1.84% | viability [4] 97.5% | inhibition [5] 2.48% | RAM network inhibition [6] 1.89%

CCSc1nsc(SCC)c1C(N)=O
inactive: growth inhibition [1] -3.27% | growth inhibition [2] -11.2% | viability increase [3] -1.55% | viability [4] 102% | inhibition [5] 0.83% | RAM network inhibition [6] 1.14%

CCCOc1ccc(/C(O)=C2/C(=O)C(=O)N(CCN(C)C)C2c2ccco2)cc1 (configuration not stated)
inactive: growth inhibition [1] -0.855% | growth inhibition [2] 13.9% | viability increase [3] -4.27% | viability [4] 99.6% | inhibition [5] -0.28% | RAM network inhibition [6] -1.54%

CC(C)c1cc(=O)oc2c3c4c(cc12)CCCN4CCC3
inactive: growth inhibition [1] 0.175% | growth inhibition [2] 9.32% | viability increase [3] -4.62% | viability [4] 57.8% | inhibition [5] 1.84% | RAM network inhibition [6] 3.62%

CS(=O)(=O)NCCSCc1ccc(Cl)cc1
inactive: growth inhibition [1] -8.71% | growth inhibition [2] -3.54% | viability increase [3] -0.89% | viability [4] 97.9% | inhibition [5] 1.62% | RAM network inhibition [6] 4.47%

c1ccc(CSc2nnc3c(n2)OC(c2ccco2)Nc2ccccc2-3)cc1 (configuration not stated)
inactive: growth inhibition [1] -10.6% | growth inhibition [2] 2.27% | viability increase [3] -4.19% | viability [4] 88.8% | inhibition [5] 0.38% | RAM network inhibition [6] 7.16%

c1cncc(CNc2nc(N3CCOCC3)nc(N3CCOCC3)n2)c1
inactive: growth inhibition [1] -10.4% | growth inhibition [2] 1.83% | viability increase [3] -2.97% | viability [4] 91.8% | inhibition [5] 1.27% | RAM network inhibition [6] 1.95%

O=c1cc(NCc2ccco2)c2ccccc2o1
inactive: growth inhibition [1] -2.07% | growth inhibition [2] -3.13% | viability increase [3] -4.38% | viability [4] 96.7% | inhibition [5] 1.84% | RAM network inhibition [6] 1.33%

Cc1cc(C(=O)NC(C)c2ccncc2)no1 (configuration not stated)
inactive: growth inhibition [1] -12.9% | growth inhibition [2] 8.19% | viability increase [3] -2.15% | viability [4] 90.3% | inhibition [5] 1.55% | RAM network inhibition [6] 0.72%

O=c1c2c(nc3c(-c4ccccc4)c[nH]n13)CCCC2
inactive: growth inhibition [1] -7.02% | growth inhibition [2] -8.55% | viability increase [3] -5.26% | viability [4] 49.2% | inhibition [5] 1.02% | RAM network inhibition [6] 0.27%

Nc1ccc(O)c(-c2nc3ccccc3s2)c1
inactive: growth inhibition [1] 2.32% | growth inhibition [2] 5.73% | viability increase [3] -7.28% | viability [4] 32.6% | inhibition [5] 2.77% | RAM network inhibition [6] 1.92%

CCOC(=O)N1CCC(NC(=O)C(CC(C)C)NC(=O)C2CCCCC2)CC1 (configuration not stated)
inactive: growth inhibition [1] -6.28% | growth inhibition [2] -1.08% | viability increase [3] -2.08% | viability [4] 100% | inhibition [5] 2.41% | RAM network inhibition [6] 1.8%

O=C(c1ccco1)N1CCCC(c2nc(-c3ccc(S(=O)(=O)NCc4ccccc4)cc3)no2)C1 (configuration not stated)
inactive: growth inhibition [1] -8.47% | growth inhibition [2] -27.3% | viability increase [3] -2.74% | viability [4] 47.4% | inhibition [5] 1.58% | RAM network inhibition [6] 3.3%

C/C(=C1/SC(=S)N(CCC(=O)O)C1=O)c1ccc(O)cc1
inactive: growth inhibition [1] -5.09% | growth inhibition [2] -8.91% | viability increase [3] 1.4% | viability [4] 98.1% | inhibition [5] 1.2% | RAM network inhibition [6] 0.45%

N#Cc1ccc(Sc2nc3ccccc3[nH]2)cc1C#N
inactive: growth inhibition [1] -7.23% | growth inhibition [2] 4.58% | viability increase [3] -5.02% | viability [4] 89.8% | inhibition [5] 2.44% | RAM network inhibition [6] 1.9%

CCOC(=O)N1CCN(C(=O)CS(=O)(=O)c2cn(Cc3ccccc3C)c3ccccc23)CC1
inactive: growth inhibition [1] -9.04% | growth inhibition [2] -6% | viability increase [3] -2.26% | viability [4] 94% | inhibition [5] 2.09% | RAM network inhibition [6] 8.81%

O/N=C1/C2C3CC4C5C3C1C5C1(OCCO1)C42 (configuration not stated)
inactive: growth inhibition [1] -8.1% | growth inhibition [2] -16.9% | viability increase [3] -1.45% | viability [4] 99% | inhibition [5] 1.39% | RAM network inhibition [6] 3.89%

CCOC(=O)C(C(=O)Nc1cccc(C)n1)C1CCCCC1 (configuration not stated)
inactive: growth inhibition [1] -6.76% | growth inhibition [2] -0.005% | viability increase [3] 1.76% | viability [4] 88.1% | inhibition [5] 3.22% | RAM network inhibition [6] 2.72%

COC(=O)c1c(C)oc2cc(Br)c(OCC(=O)C(C)(C)C)cc12
inactive: growth inhibition [1] -9.2% | growth inhibition [2] -14.9% | viability increase [3] -2.86% | viability [4] 90.9% | inhibition [5] 1.84% | RAM network inhibition [6] 3.84%

O=C(CNC(=O)c1ccco1)OCc1ccc(Cl)cc1
inactive: growth inhibition [1] -3.76% | growth inhibition [2] 2.92% | viability increase [3] -2.32% | viability [4] 102% | inhibition [5] 0.375% | RAM network inhibition [6] 0.25%

Cc1cc(NC(=O)COC(=O)C2CCN(S(=O)(=O)c3ccc(Cl)cc3)CC2)no1
inactive: growth inhibition [1] 4.11% | growth inhibition [2] -2.37% | viability increase [3] -2.01% | viability [4] 98.9% | inhibition [5] 1.19% | RAM network inhibition [6] 1.38%

O=C(COc1ccccc1)NCCSc1ccccc1
inactive: growth inhibition [1] -10.4% | growth inhibition [2] -5.4% | viability increase [3] -2.23% | viability [4] 97.5% | inhibition [5] 1.55% | RAM network inhibition [6] 0.83%

CCC1CCCCN1C(=O)Cn1c(=O)oc2ccccc21 (configuration not stated)
inactive: growth inhibition [1] -8.32% | growth inhibition [2] -4.71% | viability increase [3] -2.07% | viability [4] 101% | inhibition [5] 1.96% | RAM network inhibition [6] 4.3%

COC(=O)CNC(=O)Cn1cnc2sc(C)c(S(=O)(=O)N3CCC(C)CC3)c2c1=O
inactive: growth inhibition [1] -2.79% | growth inhibition [2] 12.7% | viability increase [3] -3.93% | viability [4] 99.2% | inhibition [5] 1.11% | RAM network inhibition [6] 0.37%

Cc1ccc(Cl)cc1N(CC(=O)N1CCCCCC1)S(C)(=O)=O
inactive: growth inhibition [1] -9.3% | growth inhibition [2] 10.7% | viability increase [3] -3.63% | viability [4] 93.4% | inhibition [5] 0.635% | RAM network inhibition [6] 1.37%

C=CCn1c(C)cc(C(=O)COc2nncc3ccccc23)c1C
inactive: growth inhibition [1] -10.3% | growth inhibition [2] -15% | viability increase [3] -2.37% | viability [4] 74.2% | inhibition [5] 2.32% | RAM network inhibition [6] 0.87%

c1coc(CNc2c3c(nc4ncnn24)CCCC3)c1
inactive: growth inhibition [1] 0.96% | growth inhibition [2] 6.76% | viability increase [3] -1.88% | viability [4] 93.1% | inhibition [5] -0.155% | RAM network inhibition [6] 1.39%

Cc1ccc(S(=O)(=O)c2nc(-c3ccc(F)cc3)oc2SCC(=O)NCC2CCCO2)cc1 (configuration not stated)
active: viability [4] 15.3%
inactive: growth inhibition [1] 8.03% | growth inhibition [2] -4.51% | viability increase [3] -7.96% | inhibition [5] 0.69% | RAM network inhibition [6] 10.9%

COc1ccc(C(=O)NC(C)c2nc3ccccc3[nH]2)cc1OC (configuration not stated)
inactive: growth inhibition [1] -9.91% | growth inhibition [2] -3.65% | viability increase [3] -1.84% | viability [4] 97.9% | inhibition [5] 2.15% | RAM network inhibition [6] 4.78%

O=C(Oc1ccc(Cl)cc1)N1CCCCC1
inactive: growth inhibition [1] -8.34% | growth inhibition [2] 3.42% | viability increase [3] 0.94% | viability [4] 103% | inhibition [5] -0.1% | RAM network inhibition [6] 4.56%

O=C1C2C3C=CC(C3)C2C(=O)N1CCN1CCN(S(=O)(=O)c2ccc3ccccc3c2)CC1 (configuration not stated)
inactive: growth inhibition [1] -8.82% | growth inhibition [2] 0.84% | viability increase [3] -5.03% | viability [4] 83.5% | inhibition [5] 1.27% | RAM network inhibition [6] 3.68%

COc1cc(C(C)=O)ccc1OC(=O)C(C)N1C(=O)c2ccccc2C1=O (configuration not stated)
inactive: growth inhibition [1] -17.5% | growth inhibition [2] -5.68% | viability increase [3] -2.73% | viability [4] 93.9% | inhibition [5] 1.02% | RAM network inhibition [6] 3.8%
